For seven compounds, IC50 results are on record in ChEMBL document CHEMBL1155001, “Design, synthesis of novel peptidomimetic derivatives of 4-HPR for rhabdoid tumors” (Bioorg Med Chem Lett, 2008).

Holding throughout (format): functional, cell-based
Assay [1] is described as follows: Cytotoxicity against INI1 gene deficient human MON cells assessed as cell survival after 3 days by MTS assay. Conditions: 72 h. Put shortly:
(§1)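 INI1-deficient MON rhabdoid tumor cells were grown in RPMI 1640 with 10% FBS, 2 mM L-glutamine, penicillin and streptomycin at 37 °C in 5% CO2. Survival was read by MTS after 3 days. Relative IC50 was taken from a sigmoidal variable-slope fit of % inhibition vs log concentration.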
(Formazan colour is commonly taken as a measure of viable cells.)

Another assay relates to G-401. Description: Cytotoxicity against human G401 cells assessed as cell survival after 3 days by MTS assay. To be noted: G-401, 72 h.
A short description of assay [2]: Cytotoxicity against human STM cells assessed as cell survival after 3 days by MTS assay. Conditions: 72 h.
Assay [3] is described as follows: Cytotoxicity against human MON cells assessed as cell survival after 3 days by MTS assay. To be noted: 72 h. Put shortly: as §1

With `CCC1=C(C)/C(=C/c2ccc(C(=O)Nc3ccc(O)c(Cl)c3)cc2)CCC1(C)C`, in assay [1], the IC50 (commonly the concentration at which inhibition is half-maximal) came out at 10.4 µM.

As to `CCC1=C(C)/C(=C/c2ccc(C(=O)Nc3ccc(O)c(F)c3)cc2)CCC1(C)C`, the IC50 in assay [1] amounted to 12.9 µM.

For `CCC1=C(C)/C(=C/c2ccc(C(=O)Nc3ccc(O)c(I)c3)cc2)CCC1(C)C`, the IC50 in assay [1] was found to be 3.15 µM.

Turning to `CCC1=C(C)/C(=C/c2ccc(C(=O)Nc3ccc(O)cc3O)cc2)CCC1(C)C`, in assay [1], the IC50 was 47.2 µM.

`CCC1=C(C)/C(=C/c2ccc(C(=O)O)cc2)CCC1(C)C`: the IC50 in assay [1] was above 50 µM.

For `CCC1=C(C)/C(=C/c2ccc(C(=O)Nc3ccc(CO)cc3)cc2)CCC1(C)C`, the IC50 in assay [1] stood at 29.1 µM.

On to `CC1=C(/C=C/C(C)=C/C=C/C(C)=C/C(=O)Nc2ccc(O)cc2)C(C)(C)CCC1` [FENRETINIDE], for which the IC50 in the assay on G-401 worked out at 5 µM; in assay [1], 14.7 µM; in assay [2] it was 5 µM; in assay [3] it was 12 µM.
